Test results: ChEMBL document CHEMBL2429834, “Potent histone deacetylase inhibitors derived from 4-(aminomethyl)-N-hydroxybenzamide with high selectivity for the HDAC6 isoform” (J Med Chem, 2013)

Columns and labels:
Histone deacetylase 8 = target: T1, Histone deacetylase 8 (Homo sapiens, UniProt Q9BY41); test: Inhibition of full length C-terminal His6x-tagged recombinant human HDAC8 expressed in baculovirus using Arg-His-Lys(Ac)-Lys(Ac) as substrate after 1 hr by fluorescence plate reader analysis
T1 sequence (Q9BY41 whole entry): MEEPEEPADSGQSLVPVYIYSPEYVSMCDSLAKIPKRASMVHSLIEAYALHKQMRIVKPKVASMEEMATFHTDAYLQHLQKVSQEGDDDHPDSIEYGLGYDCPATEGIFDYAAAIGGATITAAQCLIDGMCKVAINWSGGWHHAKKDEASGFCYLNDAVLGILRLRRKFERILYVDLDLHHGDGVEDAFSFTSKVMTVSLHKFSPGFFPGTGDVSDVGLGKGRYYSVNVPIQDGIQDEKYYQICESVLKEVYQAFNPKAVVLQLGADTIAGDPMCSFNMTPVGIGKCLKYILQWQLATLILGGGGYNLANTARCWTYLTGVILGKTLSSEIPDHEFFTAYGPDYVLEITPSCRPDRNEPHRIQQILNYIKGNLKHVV

[1] = Selectivity ratio of IC50 for HDAC1/2 in human HeLa cell nuclear extract to IC50 for N-terminal GST-tagged recombinant HDAC6 (unknown origin); format: cell-based
Procedure, shortened: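 HDAC6 leg: 1 nM GST-HDAC6 with 8 μM Ac-Arg-Gly-Lys(Ac)-AMC. Nuclear-extract leg: 30 μg/mL HeLa nuclear extract (mainly HDAC1/2) with 20 μM of the same substrate in 50 mM Tris-Cl, 137 mM NaCl, 2.7 mM KCl, 1 mM MgCl2, pH 8.0.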

Histone deacetylase 2 = Histone deacetylase 2 (Homo sapiens, UniProt Q92769); test: Inhibition of full length C-terminal His6x-tagged recombinant human HDAC2 expressed in baculovirus using Arg-His-Lys-Lys (Ac) as substrate after 2 hrs by fluorescence plate reader analysis
[2] = target: T2, Polyamine deacetylase HDAC10 (Homo sapiens, UniProt Q969S8); test: Inhibition of N-terminal GST-tagged recombinant human HDAC10 (1 to 481) expressed in baculovirus using Arg-His-Lys-Lys (Ac) as substrate after 1 hr by fluorescence plate reader analysis
T2 sequence (Q969S8 whole entry): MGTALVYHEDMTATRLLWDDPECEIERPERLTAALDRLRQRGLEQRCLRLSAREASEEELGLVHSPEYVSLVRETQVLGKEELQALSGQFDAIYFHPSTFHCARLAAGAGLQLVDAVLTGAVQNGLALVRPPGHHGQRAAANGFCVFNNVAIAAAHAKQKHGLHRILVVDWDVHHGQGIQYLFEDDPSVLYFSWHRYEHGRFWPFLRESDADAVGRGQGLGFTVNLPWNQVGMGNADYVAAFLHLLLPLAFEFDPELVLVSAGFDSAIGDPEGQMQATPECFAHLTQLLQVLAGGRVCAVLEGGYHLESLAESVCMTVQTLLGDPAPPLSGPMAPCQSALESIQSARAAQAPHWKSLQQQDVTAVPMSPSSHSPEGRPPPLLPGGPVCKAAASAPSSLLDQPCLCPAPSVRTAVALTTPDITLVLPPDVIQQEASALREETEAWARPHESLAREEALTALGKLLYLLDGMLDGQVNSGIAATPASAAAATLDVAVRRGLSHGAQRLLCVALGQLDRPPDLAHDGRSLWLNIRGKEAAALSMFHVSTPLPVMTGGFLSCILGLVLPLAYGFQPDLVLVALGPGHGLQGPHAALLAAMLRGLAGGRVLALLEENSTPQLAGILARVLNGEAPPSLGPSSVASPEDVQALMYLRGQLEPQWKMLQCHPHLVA

[3] = target: T3, Protein deacetylase HDAC6 (Homo sapiens) (UniProt Q9UBN7); test: Inhibition of HDAC6 in human HeLa cells using acetyl tubulin as substrate assessed as Ac-Lys accumulation in nuclear histones at 20 uM after 24 hrs by immunofluorescence assay relative to control
T3 sequence (whole entry): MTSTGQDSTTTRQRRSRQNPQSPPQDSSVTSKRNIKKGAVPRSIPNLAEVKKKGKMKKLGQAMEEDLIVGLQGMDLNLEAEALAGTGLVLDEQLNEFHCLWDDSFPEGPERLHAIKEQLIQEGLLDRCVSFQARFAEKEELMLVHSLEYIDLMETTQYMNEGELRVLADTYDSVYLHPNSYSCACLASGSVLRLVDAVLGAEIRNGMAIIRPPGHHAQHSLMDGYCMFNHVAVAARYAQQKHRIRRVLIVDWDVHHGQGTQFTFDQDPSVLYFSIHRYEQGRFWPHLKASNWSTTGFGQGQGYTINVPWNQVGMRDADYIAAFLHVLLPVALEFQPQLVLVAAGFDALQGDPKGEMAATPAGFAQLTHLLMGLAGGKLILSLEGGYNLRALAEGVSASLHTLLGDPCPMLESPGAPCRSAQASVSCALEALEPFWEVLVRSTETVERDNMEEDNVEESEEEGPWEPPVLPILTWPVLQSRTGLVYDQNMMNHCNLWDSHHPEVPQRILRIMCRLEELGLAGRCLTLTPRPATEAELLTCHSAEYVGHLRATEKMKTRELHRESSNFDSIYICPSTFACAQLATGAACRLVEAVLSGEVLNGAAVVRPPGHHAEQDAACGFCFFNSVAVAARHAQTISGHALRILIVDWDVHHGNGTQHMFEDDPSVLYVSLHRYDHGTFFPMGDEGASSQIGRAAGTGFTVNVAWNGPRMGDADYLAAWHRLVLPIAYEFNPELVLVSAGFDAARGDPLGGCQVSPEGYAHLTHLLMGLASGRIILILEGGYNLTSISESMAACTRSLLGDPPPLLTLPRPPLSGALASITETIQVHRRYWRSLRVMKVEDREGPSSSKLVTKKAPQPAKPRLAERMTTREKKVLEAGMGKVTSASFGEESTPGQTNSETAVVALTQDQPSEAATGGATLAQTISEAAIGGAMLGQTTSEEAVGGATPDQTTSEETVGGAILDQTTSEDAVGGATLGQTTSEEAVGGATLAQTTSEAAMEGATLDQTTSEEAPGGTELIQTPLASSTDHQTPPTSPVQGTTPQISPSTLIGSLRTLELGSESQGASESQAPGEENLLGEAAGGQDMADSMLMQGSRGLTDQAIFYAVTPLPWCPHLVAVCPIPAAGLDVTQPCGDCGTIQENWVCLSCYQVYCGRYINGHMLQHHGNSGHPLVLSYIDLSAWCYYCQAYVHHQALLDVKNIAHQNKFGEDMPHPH

Chain of Histone deacetylase 2 (Q92769 whole entry): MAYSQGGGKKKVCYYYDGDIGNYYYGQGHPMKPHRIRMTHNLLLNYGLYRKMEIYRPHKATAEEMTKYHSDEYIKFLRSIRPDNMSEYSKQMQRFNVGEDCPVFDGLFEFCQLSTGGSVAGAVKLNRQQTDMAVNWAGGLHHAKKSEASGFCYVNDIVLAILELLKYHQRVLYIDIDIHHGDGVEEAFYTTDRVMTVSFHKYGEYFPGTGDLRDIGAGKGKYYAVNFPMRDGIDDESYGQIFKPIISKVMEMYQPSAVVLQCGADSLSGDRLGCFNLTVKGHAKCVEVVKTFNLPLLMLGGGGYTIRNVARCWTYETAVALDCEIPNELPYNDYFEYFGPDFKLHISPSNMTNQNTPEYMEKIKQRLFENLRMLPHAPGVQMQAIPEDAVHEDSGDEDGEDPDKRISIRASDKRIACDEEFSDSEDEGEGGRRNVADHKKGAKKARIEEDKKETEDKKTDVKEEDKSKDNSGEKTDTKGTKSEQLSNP

| SMILES | IC50 (Histone deacetylase 8) | IC50 (Histone deacetylase 2) | IC50 [2] | inhibition [3] | Ratio IC50 [1] |
| --- | --- | --- | --- | --- | --- |
| CC(C)(C)C(=O)N1Cc2ccc(C(=O)NO)cc2C1 | 1.3 µM | > 50 µM | > 50 µM | < 20% | 340 |
| Cn1cccc1C(=O)N1CCCc2cc(C(=O)NO)ccc2C1 | 0.89 µM | > 50 µM | > 50 µM | < 20% | > 380 |
| CC(C)(C)C(=O)N1CCc2cc(C(=O)NO)ccc2C1 | 2.1 µM | > 50 µM | > 50 µM | < 20% | 1500 |

Second part, led by results:

| IC50 (Histone deacetylase 8) | IC50 (Histone deacetylase 2) | IC50 [2] | inhibition [3] | SMILES | Ratio IC50 [1] |
| --- | --- | --- | --- | --- | --- |
| 2.1 µM | > 50 µM | > 50 µM | < 20% | Cn1cccc1C(=O)N1CCc2cc(C(=O)NO)ccc2C1 | 500 |
| 1.3 µM | > 50 µM | > 50 µM | < 20% | Cn1cccc1C(=O)N1Cc2ccc(C(=O)NO)cc2C1 | 690 |
| 0.69 µM | 16 µM | 3.7 µM | < 20% | Cn1cccc1C(=O)NCc1ccc(C(=O)NO)cc1 | 115 |
